Results as given in ChEMBL document CHEMBL1147105, “In vitro and in vivo activities of PD 0305970 and PD 0326448, new bacterial gyrase/topoisomerase inhibitors with potent antibacterial activities versus multidrug-resistant gram-positive and fastidious organism groups” (2007).
Values after ≈ are worked out from the molar mass of the structure shown.

Key:
Format in all cases: functional
Enterococcus faecalis = experiment: Antibacterial activity against beta-lactamase positive Enterococcus faecalis
Outline: (§1)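 MIC by CLSI broth microdilution for nonfastidious organisms, in cation-adjusted Mueller-Hinton broth incubated at 35°C.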

Enterococcus faecium = experiment: Antibacterial activity against VanA-resistant Enterococcus faecium
Outline: (§2)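 Broth microdilution MIC per CLSI guidelines, incubated at 35°C. Cation-adjusted Mueller-Hinton broth for nonfastidious organisms and staphylococci. Streptococci tested in the same broth with 3% lysed horse blood. Anaerobes tested in supplemented Brucella broth inside an anaerobe chamber (5% CO2, 5% H2, 90% N2), read after 48 h. Strains were mainly recent clinical isolates with confirmed identity.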

Listeria monocytogenes = experiment: Antibacterial activity against Listeria monocytogenes
Outline: (§3)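 Broth microdilution MIC following CLSI guidelines, in cation-adjusted Mueller-Hinton broth containing 3% lysed horse blood, incubated at 35°C. Clinical isolates with identity confirmed. Reported as MIC range, MIC50 and MIC90.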

Haemophilus influenzae = experiment: Antibacterial activity against beta-lactamase positive Haemophilus influenzae
Outline: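 Broth microdilution MIC following CLSI guidelines, in Haemophilus test medium at 35°C.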

Moraxella catarrhalis = experiment: Antibacterial activity against beta-lactamase negative Moraxella catarrhalis
Neisseria gonorrhoeae = experiment: Antibacterial activity against Neisseria gonorrhoeae
Outline: (§4)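 MIC by broth microdilution in gonococcal broth, incubated at 35°C in 5% CO2. Reported as MIC range, MIC50 and MIC90.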

Klebsiella aerogenes = experiment: Antibacterial activity against Enterobacter aerogenes
Outline: (§5)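 Broth microdilution MIC following CLSI guidelines, in cation-adjusted Mueller-Hinton broth, incubated at 35°C. Recent clinical isolates and reference strains, with identity confirmed by automated and standard microbiological methods. Results reported as MIC range, MIC50 and MIC90.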

Enterobacter cloacae = experiment: Antibacterial activity against Enterobacter cloacae; outline: as §5
Klebsiella oxytoca = experiment: Antibacterial activity against Klebsiella oxytoca; outline: as §5
Klebsiella pneumoniae = experiment: Antibacterial activity against beta-lactamase positive Klebsiella pneumoniae; outline: as §1
Morganella morganii = experiment: Antibacterial activity against Morganella morganii; outline: as §5
Proteus mirabilis = experiment: Antibacterial activity against Proteus mirabilis; outline: as §5
Proteus vulgaris = experiment: Antibacterial activity against Proteus vulgaris; outline: as §5
Shigella dysenteriae = experiment: Antibacterial activity against Shigella dysenteriae
Shigella flexneri = experiment: Antibacterial activity against Shigella flexneri; outline: as §5
[1] = system: Peptoniphilus asaccharolyticus; experiment: Antibacterial activity against Peptostreptococcus asaccharolyticus
Outline: (§6)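 Anaerobic broth microdilution MIC following CLSI guidelines, in supplemented Brucella broth. Run in an anaerobe chamber under 5% CO2, 5% H2 and 90% N2 at 35°C, and read after 48 h. Reported as MIC range, MIC50 and MIC90.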

[2] = system: Fusobacterium necrophorum; experiment: Antibacterial activity against Fusobacterium necrophorum; outline: as §6
Bacteroides ovatus = experiment: Antibacterial activity against Bacteroides ovatus; outline: as §6
Staphylococcus aureus [3] = experiment: Antibacterial activity against oxacillin-susceptible Staphylococcus aureus; outline: as §1
Staphylococcus aureus [4] = experiment: Antibacterial activity against oxacillin and levofloxacin-resistant Staphylococcus aureus; outline: as §2
[5] = system: Staphylococcus epidermidis; experiment: Antibacterial activity against oxacillin-susceptible Staphylococcus epidermidis; outline: as §1
[6] = system: Staphylococcus saprophyticus; experiment: Antibacterial activity against Staphylococcus saprophyticus; outline: as §5
Streptococcus agalactiae = experiment: Antibacterial activity against Streptococcus agalactiae; outline: as §3
Streptococcus pneumoniae [7] = experiment: Antibacterial activity against penicillin-intermediate resistant Streptococcus pneumoniae; outline: as §2
Streptococcus pneumoniae [8] = experiment: Antibacterial activity against penicillin-resistant Streptococcus pneumoniae; outline: as §2
Anaerococcus prevotii = experiment: Antibacterial activity against Peptostreptococcus prevotii; outline: as §6
Prevotella buccae = experiment: Antibacterial activity against Prevotella buccae; settings: Segatella buccae; outline: as §6
Prevotella corporis = experiment: Antibacterial activity against Prevotella corporis; outline: as §6
Hoylesella oralis = experiment: Antibacterial activity against Prevotella oralis; outline: as §6
Cutibacterium acnes = experiment: Antibacterial activity against Propionibacterium acnes
Neisseria meningitidis = experiment: Antibacterial activity against Neisseria meningitidis; outline: as §4
Streptococcus salivarius = experiment: Antibacterial activity against Streptococcus salivarius
Outline: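 Broth microdilution MIC following CLSI guidelines, in cation-adjusted Mueller-Hinton broth with 3% lysed horse blood. Plates incubated at 35°C. Clinical isolates and reference strains, with identity confirmed by standard microbiological methods.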

Staphylococcus aureus [9] = experiment: Antibacterial efficacy against ciprofloxacin and methicillin-resistant Staphylococcus aureus SA2017 infected orally dosed CD1 mouse model
Outline: (§7)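 Sepsis model in female CD1 mice (6–8 weeks, 18–22 g). Lethal i.p. challenge (0.5 ml) at ≥100 median lethal doses. Streptococci were given in Todd-Hewitt broth; other organisms were given with 20% hog gastric mucin. A single oral gavage dose (0.5 ml, in 0.5% methylcellulose) was given at the time of challenge. The PD50 (mg/kg) was calculated by probit analysis.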

Staphylococcus aureus [10] = experiment: Antibacterial efficacy against methicillin-resistant Staphylococcus aureus SA1417 infected orally dosed CD1 mouse model; outline: as §7
Streptococcus pneumoniae [11] = experiment: Antibacterial efficacy against Streptococcus pneumoniae SVI infected orally dosed CD1 mouse model; settings: po; outline: as §7
Streptococcus pyogenes = experiment: Antibacterial efficacy against Streptococcus pyogenes C203 infected orally dosed CD1 mouse model; settings: C203, po; outline: as §7
Streptococcus pneumoniae [12] = experiment: Antibacterial activity against Streptococcus pneumoniae SVI infected once daily orally dosed CD1 mouse; settings: po
Outline: (§8)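 Pneumonia model in CD1 mice (n = 8), anaesthetised with ketamine i.p. Intranasal instillation of 50 μl of broth culture (10^8–10^9 CFU/ml, OD600 0.70), confirmed by plate counts. Oral therapy began 24 h post-challenge. Dosing was either once daily for 1 day or twice daily for 3 days. The result was given as the PD50 (mg/kg).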

Streptococcus pneumoniae [13] = experiment: Antibacterial activity against quinolone-resistant Streptococcus pneumoniae SP4333 infected twice daily orally dosed CD1 mouse; settings: po; outline: as §8
[14] = system: Parabacteroides distasonis; experiment: Antimicrobial activity against Bacteroides distasonis
Outline: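 Anaerobic broth microdilution MIC following CLSI guidelines, in supplemented Brucella broth. Incubated at 35°C in a chamber under 5% CO2, 5% H2 and 90% N2. Read after 48 h.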

`Cc1c(N2CC[C@@H]([C@H](C)N)C2)c(F)cc2c(=O)n(N)c(=O)n(C3CC3)c12` showed an MIC (Enterococcus faecalis) of 0.06 µg/mL (≈ 0.166 µM), an MIC50 (Enterococcus faecium) of 1 µg/mL (≈ 2.77 µM) and an MIC90 (Enterococcus faecium) of 2 µg/mL (≈ 5.53 µM). It also gave an MIC50 (Listeria monocytogenes) of 0.125 µg/mL (≈ 0.346 µM), an MIC90 (Listeria monocytogenes) of 0.25 µg/mL (≈ 0.692 µM) and an MIC50 (Haemophilus influenzae) of 0.125 µg/mL (≈ 0.346 µM). The MIC90 (Haemophilus influenzae) was 0.25 µg/mL (≈ 0.692 µM), the MIC50 (Moraxella catarrhalis) was 0.25 µg/mL (≈ 0.692 µM) and the MIC90 (Moraxella catarrhalis) was 0.5 µg/mL (≈ 1.38 µM). The MIC50 (Neisseria gonorrhoeae) was 0.25 µg/mL (≈ 0.692 µM), the MIC90 (Neisseria gonorrhoeae) was 0.5 µg/mL (≈ 1.38 µM) and the MIC50 (Klebsiella aerogenes) was 4 µg/mL (≈ 11.1 µM). For the same molecule, the MIC90 (Klebsiella aerogenes) was 8 µg/mL (≈ 22.1 µM), the MIC50 (Enterobacter cloacae) was 1 µg/mL (≈ 2.77 µM) and the MIC90 (Enterobacter cloacae) was 4 µg/mL (≈ 11.1 µM). The MIC50 (Klebsiella oxytoca) was 1 µg/mL (≈ 2.77 µM), the MIC90 (Klebsiella oxytoca) was 2 µg/mL (≈ 5.53 µM) and the MIC50 (Klebsiella pneumoniae) was 2 µg/mL (≈ 5.53 µM). The MIC90 (Klebsiella pneumoniae) was 8 µg/mL (≈ 22.1 µM), the MIC50 (Morganella morganii) was 2 µg/mL (≈ 5.53 µM) and the MIC90 (Morganella morganii) was 8 µg/mL (≈ 22.1 µM). The MIC50 (Proteus mirabilis) was 1 µg/mL (≈ 2.77 µM), the MIC90 (Proteus mirabilis) was 2 µg/mL (≈ 5.53 µM) and the MIC (Proteus vulgaris) was 1 µg/mL (≈ 2.77 µM). For the same molecule, the MIC50 (Shigella dysenteriae) was 0.5 µg/mL (≈ 1.38 µM), the MIC90 (Shigella dysenteriae) was 1 µg/mL (≈ 2.77 µM) and the MIC50 (Shigella flexneri) was 0.5 µg/mL (≈ 1.38 µM). It also gave an MIC90 (Shigella flexneri) of 1 µg/mL (≈ 2.77 µM), an MIC [1] of 0.03 µg/mL (≈ 0.083 µM) and an MIC [2] of 0.06 µg/mL (≈ 0.166 µM). For the same molecule, the MIC50 (Bacteroides ovatus) was 4 µg/mL (≈ 11.1 µM), the MIC90 (Bacteroides ovatus) was 16 µg/mL (≈ 44.3 µM) and the MIC50 (Staphylococcus aureus [3]) was 0.125 µg/mL (≈ 0.346 µM). For the same molecule, the MIC90 (Staphylococcus aureus [3]) was 0.125 µg/mL (≈ 0.346 µM), the MIC50 (Staphylococcus aureus [4]) was 0.25 µg/mL (≈ 0.692 µM) and the MIC90 (Staphylococcus aureus [4]) was 0.5 µg/mL (≈ 1.38 µM). It also gave an MIC [5] of 0.06 µg/mL (≈ 0.166 µM), an MIC50 [6] of 0.06 µg/mL (≈ 0.166 µM) and an MIC90 [6] of 0.125 µg/mL (≈ 0.346 µM). The MIC50 (Streptococcus agalactiae) was 0.03 µg/mL (≈ 0.083 µM), the MIC90 (Streptococcus agalactiae) was 0.03 µg/mL (≈ 0.083 µM) and the MIC50 (Streptococcus pneumoniae [7]) was 0.03 µg/mL (≈ 0.083 µM). It also gave an MIC90 (Streptococcus pneumoniae [7]) of 0.06 µg/mL (≈ 0.166 µM), an MIC50 (Streptococcus pneumoniae [8]) of 0.03 µg/mL (≈ 0.083 µM) and an MIC90 (Streptococcus pneumoniae [8]) of 0.03 µg/mL (≈ 0.083 µM). The MIC (Anaerococcus prevotii) was 0.03 µg/mL (≈ 0.083 µM), the MIC50 (Prevotella buccae) was 0.25 µg/mL (≈ 0.692 µM) and the MIC90 (Prevotella buccae) was 1 µg/mL (≈ 2.77 µM). It also gave an MIC50 (Prevotella corporis) of 0.25 µg/mL (≈ 0.692 µM), an MIC90 (Prevotella corporis) of 1 µg/mL (≈ 2.77 µM) and an MIC50 (Hoylesella oralis) of 0.25 µg/mL (≈ 0.692 µM). It also gave an MIC90 (Hoylesella oralis) of 1 µg/mL (≈ 2.77 µM), an MIC50 (Cutibacterium acnes) of 2 µg/mL (≈ 5.53 µM) and an MIC90 (Cutibacterium acnes) of 4 µg/mL (≈ 11.1 µM). The MIC50 (Neisseria meningitidis) was 0.25 µg/mL (≈ 0.692 µM), the MIC90 (Neisseria meningitidis) was 0.5 µg/mL (≈ 1.38 µM) and the MIC50 (Streptococcus salivarius) was 0.03 µg/mL (≈ 0.083 µM). It also gave an MIC90 (Streptococcus salivarius) of 0.03 µg/mL (≈ 0.083 µM), an MIC (Staphylococcus aureus [9]) of 0.25 µg/mL (≈ 0.692 µM) and an ED50 (Staphylococcus aureus [9]; read-out: PD50) of 23 mg/kg. For the same molecule, the MIC (Staphylococcus aureus [10]) was 0.25 µg/mL (≈ 0.692 µM), the ED50 (Staphylococcus aureus [10]; read-out: PD50) was 2.5 mg/kg and the MIC (Streptococcus pneumoniae [11]) was 0.015 µg/mL (≈ 0.0415 µM). It also gave an ED50 (Streptococcus pneumoniae [11]; read-out: PD50) of 2.7 mg/kg, an MIC (Streptococcus pyogenes) of 0.015 µg/mL (≈ 0.0415 µM) and an ED50 (Streptococcus pyogenes; read-out: PD50) of 0.7 mg/kg. It also gave an MIC (Streptococcus pneumoniae [12]) of 0.008 µg/mL (≈ 0.0221 µM), an ED50 (Streptococcus pneumoniae [12]; read-out: PD50) of 3.2 mg/kg and an MIC (Streptococcus pneumoniae [13]) of 0.03 µg/mL (≈ 0.083 µM). The ED50 (Streptococcus pneumoniae [13]; read-out: PD50) was 4.1 mg/kg, the MIC50 [14] was 4 µg/mL (≈ 11.1 µM) and the MIC90 [14] was 16 µg/mL (≈ 44.3 µM).
